# Hits are enriched below; roughly 4.1% of the tested compounds scored in any of these assays.
# NS3 helicase inh: inhibitors of HCV NS3 helicase, primary screen, biochemical, Cy5 molecular beacon fluorescence; NS3 helicase DNA unwinding; inhibition, % at 10.9 µM; hit rate 0.56% among 290,000;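 active = inhibition above the mean of all tested compounds plus 3 SD, set per campaign, cut at about 35% in these data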;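 note: 0% = DMSO wells and 100% = thioflavine S control wells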
#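 Test system: hepatitis C virus NS3 helicase domain fragment enzyme. Also added: annealed dual-labelled DNA beacon duplex, ATP-started. Timing: 60 min unwinding reaction at 25 °C after ATP addition. Technique: Cy5 fluorescence. Measure: % inhibition of unwinding.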
# T cruzi inh: inhibitors of intracellular T. cruzi growth, primary screen, luminescence, NIH3T3 host cells | AID 1885, 2009 | hit rate 1.4% among 300,000 | T. cruzi beta-gal in NIH3T3, 90 h | inhibition, % (no concentration beside the values);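 active = mean inhibition across valid replicates above about 55%, limit read from the data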;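 note: signal also drops with host cell toxicity which is not excluded here; 0% = plate median of DMSO wells and 100% = zero luminescence signal; higher percent means less beta-gal luminescence so fewer parasites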
#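 System: Mouse NIH/3T3 fibroblasts infected with β-gal-expressing T. cruzi Tulahuen C4 | Quantity: NIH/3T3 cells, 5,000 per well | Reagent: 5000 reporter trypomastigotes per well | Dosing: Compound pinned at 50 nL/well, DMSO | Schedule: 3 h host attachment, then at least 90 h co-culture | Detection: GalScreen luminescence, 60 min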
# FID counter: compounds displacing fluorescent DNA intercalator, primary screen, artefact control for HCV NS3 helicase inhibitor project, biochemical, FID fluorescence; DNA fluorescent intercalator displacement; inhibition, % at 7.9 µM; hit rate 0.17% among 290,000; AID 1845, 2009; in the data active = inhibition above about 37%;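 note: 0% = vehicle and 100% = reference compound; higher means more ethidium bromide displaced from hairpin DNA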
# MEKK2mut PB1 HTS: MEK5 binding signal on mutant MEKK2 PB1, primary screen, biochemical, multiplex bead flow cytometry, Alexa488-MEK5 | Alexa488-MEK5 binding to MEKK2 mutant | percent response, % at 10 µM | hit rate 0.35% among 290,000; in the data active = percent response above about 24%, passing the limit was not always enough
# MEKK2 WT-MEK5: modulators of MEK5 binding to wildtype MEKK2, primary screen, biochemical, multiplex bead flow cytometry, Alexa488-MEK5 | hit rate 1.1% among 290,000 | binding response (% of control), % at 10 µM | Alexa488-MEK5 binding to MEKK2 WT; actives lie on both sides | Mitogen-activated protein kinase kinase kinase 2 (Homo sapiens), Q9Y2U5 | AID 1531, 2009; in the data active = binding response below about 67% or above about 130%
# MEKK3 PB1 HTS: modulators of MEKK3-MEK5 PB1 binding, primary screen, biochemical, wildtype MEKK3, multiplex bead flow cytometry, Alexa488-MEK5. bead-based flow cytometry, Alexa488-MEK5 binding to MEKK3; actives lie on both sides; 0 = blocked by unlabeled MEK5, 100 = vehicle. binding response (% of control), % at 10 µM. hit rate 1.4% among 290,000;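 active = binding response more than 3 SD above or below the average of its plate-row segment, actives on both sides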;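 note: Alexa488 bead fluorescence after subtracting the streptavidin-only scavenger bead signal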
# Target sequence (Q99759 whole entry, looked up): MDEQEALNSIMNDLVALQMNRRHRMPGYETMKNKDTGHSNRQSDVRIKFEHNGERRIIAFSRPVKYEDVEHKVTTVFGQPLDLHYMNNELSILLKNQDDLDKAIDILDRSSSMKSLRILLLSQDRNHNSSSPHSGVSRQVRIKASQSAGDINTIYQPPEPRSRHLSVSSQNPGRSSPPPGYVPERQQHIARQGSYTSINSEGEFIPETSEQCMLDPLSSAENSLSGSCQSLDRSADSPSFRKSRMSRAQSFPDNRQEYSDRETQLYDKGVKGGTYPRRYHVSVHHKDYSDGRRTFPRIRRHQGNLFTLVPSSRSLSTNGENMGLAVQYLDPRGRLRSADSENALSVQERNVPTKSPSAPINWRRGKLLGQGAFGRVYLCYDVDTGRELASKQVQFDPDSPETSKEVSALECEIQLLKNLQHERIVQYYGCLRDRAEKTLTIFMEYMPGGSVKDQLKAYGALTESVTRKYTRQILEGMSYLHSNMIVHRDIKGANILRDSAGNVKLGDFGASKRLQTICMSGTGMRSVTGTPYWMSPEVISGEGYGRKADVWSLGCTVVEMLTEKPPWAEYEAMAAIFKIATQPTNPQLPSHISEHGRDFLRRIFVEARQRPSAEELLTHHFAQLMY
# * hit, by the source's call; . = no result given; [ ] = remark or other dose.
SMILES,NS3 helicase inh,T cruzi inh,FID counter,MEKK2mut PB1 HTS,MEKK2 WT-MEK5,MEKK3 PB1 HTS
O=C(Oc1c(CN2CCOCC2)cc(Cl)c2cccnc12)c1ccc(F)cc1,5,56*,-2,-2,100,101
Cc1cccc(N(C(=O)Nc2ccccc2)C2=NCC(C)S2)c1 (configuration not stated),-3,-14,1,1,102,105
CCCc1c(C(=O)N/N=C(/C)c2ccncc2)nnn1-c1nonc1N,0,-6,-18,3,103,105
O=C1NC(=O)/C(=C\c2ccc(Br)o2)S1,20,69*,0,10,101,106
CCN(Cc1ccc(O)cc1)CC1CCCN(CCc2cccc(F)c2)C1 (configuration not stated),1,61*,17,5,128,109
Cc1c(Br)ccc(NC(=O)c2ccccc2[N+](=O)[O-])c1C,-12,0,4,3,103,106
C#Cc1cccc(NC(=O)c2ccc3c(c2)C(=O)N(Cc2cccnc2)C3=O)c1,2,-19,-20,4,104,97
O=[N+]([O-])c1ccc(-n2cnc3ccccc32)c([N+](=O)[O-])c1,-5,71*,5,6,105,102
COc1ccc(CNc2nc3c(c(=O)[nH]c(=O)n3C)n2CCCc2ccccc2)cc1,0,16,-8,4,100,98
CCOc1ccc2oc(=O)cc(CN3CCN(Cc4ccccc4)CC3)c2c1,0,58*,11,8,111,105
CCOCCn1c(CN2CCN(C)CC2)nc2c1c(=O)n(C)c(=O)n2C,.,-8,.,5,42*[inhibitor],46*[inhibitor]
COc1ccc(CCNC(=O)CCS(=O)(=O)c2ccc3nc(C)sc3c2)cc1OC,10,-6,-24,-3,98,98
Cc1ccc(OCC(O)CNCc2ccc(F)cc2)cc1 (configuration not stated),5,56*,6,0,109,106
CCOc1ccc(CN2CCN(Cc3nc4c(s3)CCCC4)CC2CCO)cc1 (configuration not stated),-10,57*,-11,-5,91,98
COc1ccccc1CN1C[C@@H]2C[C@@H](c3ccc(C)c(C)c3)N3CCC[C@@]23C1=O,2,68*,-6,-8,78,93
CN(C)CC/C=C1\c2ccccc2Sc2cc(F)c(Cl)cc21,.,6,.,.,.,.
Cc1cccn2c(=O)c3cc(C(=O)NC4CCCCC4)c(=N)n(Cc4ccccc4)c3nc12,-18,58*,2,-2,79,97
O=C(NC1C2CC3CC(C2)CC1C3)c1ccc(Br)o1 (configuration not stated),13,3,-25,0,97,99
O=c1ccc(-c2ccc(S(=O)(=O)N3CCN(c4cccc(Cl)c4)CC3)o2)n[nH]1,15,5,-6,-3,90,95
N#Cc1c2ccc(O)cc2n2ccccc12,-10,65*,4,-3,99,100
Cc1cc(C)cc(C(=O)N2CCC3(CC2)NCCc2[nH]cnc23)c1,-3,2,9,-8,98,101
Cc1ccc(SCCN2CCN(C)CCC2=O)cc1,.,-13,.,1,88,97
CCOC(=O)CC(=O)CSc1nc2c(cc1C#N)CCC2,6,3,-4,-7,90,91
CCOc1ccc(N(CC(=O)NCCC2=CCCCC2)S(=O)(=O)c2ccccc2)cc1,-4,62*,0,-1,92,95
Cc1ccc2nc(-c3ccncc3)cc(C(=O)N3CCOCC3)c2c1,6,4,-15,7,110,102
SMILES,NS3 helicase inh,T cruzi inh,FID counter,MEKK2mut PB1 HTS,MEKK2 WT-MEK5,MEKK3 PB1 HTS
COc1ccccc1-c1cc(C(F)(F)F)nc(S(C)(=O)=O)n1,2,-60,-3,.,.,.
Nc1nc(-c2cccnc2)nn1C(=O)c1ccc(Cl)cc1,3,-4,1,2,-3.0*,96
O=c1[nH]c(-c2ccccn2)nc(C(F)(F)F)c1Br,9,66*,-7,8,110,107
NC(=O)NC(CC(=O)N1CCc2ccccc2C1)c1ccc(Cl)cc1 (configuration not stated),-12,-8,-18,3,104,102
CC1CC1C(=O)OCC(=O)N(C)c1c(N)n(Cc2ccccc2)c(=O)[nH]c1=O (configuration not stated),.,-7,.,.,.,.
CC(C)(C)n1nnnc1C(c1cccs1)N1CCCC2(CCCCC2)C1 (configuration not stated),3,63*,-3,-1,97,99
O=C(N/N=C\c1c(O)ccc2ccccc12)c1ccc(S(=O)(=O)N2CCCCC2)cc1,3,58*,-2,-1,102,98
Cn1cc(S(=O)(=O)c2ccccc2)n(C)c1=O,-8,-12,1,3,104,98
CC(C)C[C@H](NC(=O)OC(C)(C)C)C(=O)N/N=C/C1=Cc2ccccc2OC1C (some centres not stated),-10,69*,-16,-6,92,96
C/C=C(\C)C(=O)NCCN1C2=NC[C@@H](C)N2C[C@@H]1Cc1ccc(OC)cc1,-6,-5,1,17,118,105
CCN1CCN(c2ccc(S(=O)(=O)N3CCCCC3)cc2NC(=O)/C=C/c2cccc(OC)c2OC)CC1,-44,38,38*,5,131,102
CN(C)c1ccc2c(c1)Sc1cc(N(C)C)ccc1N2C(=O)c1ccccc1,7,60*,-7,-16,91,95
O=C(Cn1cnc2cc([N+](=O)[O-])ccc2c1=O)Nc1ccc2c(c1)CCC2,-5,64*,11,6,104,102
CC(C)(C)c1cc(C(=O)NCCN2CCCC2)cc(C(C)(C)C)c1,-41,71*,22,18,125,101
COc1ccc(S(=O)(=O)N2CCCCC2)cc1NC(=O)C1COc2ccccc2O1 (configuration not stated),.,4,.,.,.,.
C=CC(=O)NCCCc1cc(C(C)(C)C)c(O)c(C(C)(C)C)c1,-8,18,-26,10,112,103
Cc1ccc(NC2CCCN(C(=O)CCc3ccncc3)C2)cc1C (configuration not stated),-1,63*,-16,5,112,103
